Data taken from ChEMBL document CHEMBL4017460, “A Tobramycin Vector Enhances Synergy and Efficacy of Efflux Pump Inhibitors against Multidrug-Resistant Gram-Negative Bacteria” (J Med Chem, 2017).
In brackets after ≈: the same amount, converted by molar mass. Activity calls are given as the source filed them. The calls are words filed in the database; no cut-off is given here.

What was measured:
Pseudomonas aeruginosa [1] = experiment: Reduction in flagellum-dependant motility in Pseudomonas aeruginosa PAO1 after 20 hrs by swimming motility test; assay type: functional
How it was run: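 PAO1 flagellum-dependent swimming motility on swimming plates containing sub-MIC compound, compared with plates without compound.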

[2] = test system: Pseudomonas aeruginosa PAO1; experiment: Inhibition of RND efflux pump in Pseudomonas aeruginosa PAO1 assessed as potentiation of gentamicin-induced antibacterial activity after 18 to 24 hrs by checker board assay
How it was run: (§1)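 Checkerboard in MHB: antibiotic 2-fold diluted along one axis, test agent 2-fold diluted along the other. Overnight culture standardized to 0.5 McFarland in saline, diluted 1:50 in MHB, added to wells, incubated 37 °C for 18 h. MIC is the lowest concentration with no growth. FIC = MIC in combination / MIC alone; FIC index = sum of both FICs.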

Enterobacter cloacae [3] = experiment: Inhibition of RND efflux pump in Enterobacter cloacae isolate 117029 assessed as potentiation of minocycline-induced antibacterial activity by measuring fold reduction in minocycline MIC at 8 ug/ml after 18 to 24 hrs by microbroth dilution assay
How it was run: (§2)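 Absolute minocycline MIC taken from checkerboard broth dilution with a fixed 8 μg/mL adjuvant. Inoculum was a 0.5 McFarland saline suspension diluted 1:50 in MHB, incubated 37 °C for 18 h. MIC is the lowest concentration with no growth.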

Pseudomonas aeruginosa [4] = experiment: Antibacterial activity against colistin-resistant Pseudomonas aeruginosa isolate 91433 after 18 to 24 hrs by microbroth dilution assay; assay type: functional
How it was run: as §1, with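 “broth microdilution:” for “in MHB:”, “adjuvant” for “test agent”, “wells,” for “wells, incubated”, “FICI” for “FIC index”, “the two FICs; FICI ≤0.5 is synergy.” for “both FICs.”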

[5] = test system: Pseudomonas aeruginosa PAO1; experiment: Inhibition of RND efflux pump in Pseudomonas aeruginosa PAO1 assessed as potentiation of minocycline-induced antibacterial activity at 8 ug/ml after 18 to 24 hrs by checker board assay; how it was run: as §1
Pseudomonas aeruginosa [6] = experiment: Inhibition of RND efflux pump in Pseudomonas aeruginosa isolate P260-97103 assessed as potentiation of minocycline-induced antibacterial activity by measuring minocycline MIC at 0.25 times antibacterial MIC after 18 to 24 hrs by microbroth dilution assay (reference value: 8 to 16 ug/ml)
How it was run: as §1, with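 “broth microdilution:” for “in MHB:”, “adjuvant” for “test agent”, “wells,” for “wells, incubated”, “FICI” for “FIC index”, “the two FICs; FICI ≤0.5 is synergy.” for “both FICs.”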

Pseudomonas aeruginosa [7] = experiment: Inhibition of RND efflux pump in Pseudomonas aeruginosa isolate P259-96918 assessed as potentiation of minocycline-induced antibacterial activity at 8 ug/ml after 18 to 24 hrs by checker board assay; how it was run: as §1
Enterobacter cloacae [8] = experiment: Antibacterial activity against Enterobacter cloacae isolate 117029 after 18 to 24 hrs by microbroth dilution assay; assay type: functional; how it was run: as §1
Pseudomonas aeruginosa [9] = experiment: Antibacterial activity against Pseudomonas aeruginosa PAO1 after 18 to 24 hrs by microbroth dilution assay; assay type: functional; how it was run: as §1
Pseudomonas aeruginosa [10] = experiment: Inhibition of RND efflux pump in Pseudomonas aeruginosa isolate 101885 assessed as potentiation of minocycline-induced antibacterial activity by measuring minocycline MIC at 8 ug/ml after 18 to 24 hrs by microbroth dilution assay (reference value: 16 to 32 ug/ml); how it was run: as §2
Pseudomonas aeruginosa [11] = experiment: Inhibition of RND efflux pump in Pseudomonas aeruginosa isolate P260-97103 assessed as potentiation of minocycline-induced antibacterial activity by measuring fold reduction in minocycline MIC at 0.25 times antibacterial MIC after 18 to 24 hrs by microbroth dilution assay
How it was run: as §1, with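 “broth microdilution:” for “in MHB:”, “adjuvant” for “test agent”, “wells,” for “wells, incubated”, “FICI” for “FIC index”, “the two FICs; FICI ≤0.5 is synergy.” for “both FICs.”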

[12] = test system: Pseudomonas aeruginosa PAO1; experiment: Inhibition of RND efflux pump in Pseudomonas aeruginosa PAO1 assessed as potentiation of doxycycline-induced antibacterial activity by measuring fold reduction in doxycycline MIC at 8 ug/ml after 18 to 24 hrs by microbroth dilution assay relative to doxycycline alone
How it was run: as §1, with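 “broth microdilution:” for “in MHB:”, “adjuvant” for “test agent”, “wells,” for “wells, incubated”, “FICI” for “FIC index”, “the two FICs; FICI ≤0.5 is synergy.” for “both FICs.”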

Pseudomonas aeruginosa [13] = experiment: Inhibition of RND efflux pump in colistin-resistant Pseudomonas aeruginosa isolate 101243 assessed as potentiation of minocycline-induced antibacterial activity by measuring minocycline MIC at 8 ug/ml after 18 to 24 hrs by microbroth dilution assay (reference value: 32 ug/ml)
How it was run: as §1, with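 “broth microdilution:” for “in MHB:”, “adjuvant” for “test agent”, “wells,” for “wells, incubated”, “FICI” for “FIC index”, “the two FICs; FICI ≤0.5 is synergy.” for “both FICs.”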

Pseudomonas aeruginosa [14] = experiment: Inhibition of RND efflux pump in Pseudomonas aeruginosa isolate P262-101856 assessed as potentiation of minocycline-induced antibacterial activity at 8 ug/ml after 18 to 24 hrs by checker board assay; how it was run: as §1
[15] = test system: Pseudomonas aeruginosa PAO1; experiment: Inhibition of RND efflux pump in Pseudomonas aeruginosa PAO1 assessed as potentiation of erythromycin-induced antibacterial activity […] by microbroth dilution assay
Pseudomonas aeruginosa [16] = experiment: Inhibition of RND efflux pump in Pseudomonas aeruginosa isolate 101885 assessed as potentiation of minocycline-induced antibacterial activity by measuring fold reduction in minocycline MIC at 8 ug/ml after 18 to 24 hrs by microbroth dilution assay
How it was run: as §1, with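 “broth microdilution:” for “in MHB:”, “adjuvant” for “test agent”, “wells,” for “wells, incubated”, “FICI” for “FIC index”, “the two FICs; FICI ≤0.5 is synergy.” for “both FICs.”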

Pseudomonas aeruginosa [17] = experiment: Inhibition of RND efflux pump in Pseudomonas aeruginosa isolate P259-96918 assessed as potentiation of minocycline-induced antibacterial activity by measuring minocycline MIC at 8 ug/ml after 18 to 24 hrs by microbroth dilution assay (reference value: 32 ug/ml); how it was run: as §2
[18] = test system: Pseudomonas aeruginosa PAO1; experiment: Inhibition of RND efflux pump in Pseudomonas aeruginosa PAO1 assessed as potentiation of trimethoprim-induced antibacterial activity […] by microbroth dilution assay
Pseudomonas aeruginosa [19] = experiment: Inhibition of RND efflux pump in Pseudomonas aeruginosa isolate P260-97103 assessed as potentiation of minocycline-induced antibacterial activity at 0.25 times antibacterial MIC after 18 to 24 hrs by checker board assay; how it was run: as §1
Klebsiella pneumoniae = experiment: Inhibition of RND efflux pump in Klebsiella pneumoniae isolate 116381 assessed as potentiation of minocycline-induced antibacterial activity by measuring minocycline MIC at 8 ug/ml after 18 to 24 hrs by microbroth dilution assay (reference value: 128 ug/ml); how it was run: as §2
Pseudomonas aeruginosa [20] = experiment: Potentiation of minocycline-induced antibacterial activity against mexAB-oprM/mexCD-oprJ/mexEF-oprN/mexXY/mexJK/opmH deficient Pseudomonas aeruginosa PAO750 after 18 to 24 hrs by microbroth dilution assay; assay type: functional
Pseudomonas aeruginosa [21] = experiment: Antibacterial activity against Pseudomonas aeruginosa isolate P259-96918 after 18 to 24 hrs by microbroth dilution assay; assay type: functional; how it was run: as §1
Pseudomonas aeruginosa [22] = experiment: Inhibition of RND efflux pump in Pseudomonas aeruginosa isolate 100036 assessed as potentiation of minocycline-induced antibacterial activity by measuring fold reduction in minocycline MIC at 8 ug/ml after 18 to 24 hrs by microbroth dilution assay
How it was run: as §1, with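 “broth microdilution:” for “in MHB:”, “adjuvant” for “test agent”, “wells,” for “wells, incubated”, “FICI” for “FIC index”, “the two FICs; FICI ≤0.5 is synergy.” for “both FICs.”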

Pseudomonas aeruginosa [23] = experiment: Induction of outer membrane permeabilization in Pseudomonas aeruginosa PAO1 assessed as increase in NPN uptake up to 100 secs by fluorescence assay; assay type: functional
How it was run: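 Outer membrane permeabilization in PAO1 cells, read as accumulation of 1-N-phenylnaphthylamine (NPN) by fluorescence over a range of compound concentrations. Triton X-100 (1%) and EDTA (10 mM) served as positive controls.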

[24] = test system: Pseudomonas aeruginosa PAO1; experiment: Inhibition of RND efflux pump in Pseudomonas aeruginosa PAO1 assessed as potentiation of tigecycline-induced antibacterial activity by measuring fold reduction in tigecycline MIC at 8 ug/ml after 18 to 24 hrs by microbroth dilution assay relative to tigecycline alone
How it was run: as §1, with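 “broth microdilution:” for “in MHB:”, “adjuvant” for “test agent”, “wells,” for “wells, incubated”, “FICI” for “FIC index”, “the two FICs; FICI ≤0.5 is synergy.” for “both FICs.”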

Pseudomonas aeruginosa [25] = experiment: Induction of cytoplasmic membrane depolarization in Pseudomonas aeruginosa PAO1 by DiSC3(5) dye based fluorescence assay; assay type: functional
How it was run: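 Cytoplasmic membrane depolarization in P. aeruginosa PAO1, monitored by DiSC3(5) fluorescence across a range of compound concentrations. Colistin served as positive control.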

Structure (SMILES)	Activity (Pseudomonas aeruginosa [1])	fractional inhibitory concentration index (FICI) [2]	fold change (FC) (Enterobacter cloacae [3])	MIC (Pseudomonas aeruginosa [4]) [µg/mL]	fractional inhibitory concentration index (FICI) [5]	MIC (Pseudomonas aeruginosa [6]) [µg/mL]	fractional inhibitory concentration index (FICI) (Pseudomonas aeruginosa [7])	MIC (Enterobacter cloacae [8]) [µg/mL]	MIC (Pseudomonas aeruginosa [9]) [µg/mL]	MIC (Pseudomonas aeruginosa [10]) [µg/mL]	fold change (FC) (Pseudomonas aeruginosa [11])	fold change (FC) [12]	MIC (Pseudomonas aeruginosa [13]) [µg/mL]	fractional inhibitory concentration index (FICI) (Pseudomonas aeruginosa [14])	fractional inhibitory concentration index (FICI) [15]	fold change (FC) (Pseudomonas aeruginosa [16])	MIC (Pseudomonas aeruginosa [17]) [µg/mL]	fractional inhibitory concentration index (FICI) [18]	fractional inhibitory concentration index (FICI) (Pseudomonas aeruginosa [19])	MIC (Klebsiella pneumoniae) [µg/mL]	also measured
Cl.Cl.Cl.Cl.Cl.Cl.Cl.NC[C@H]1O[C@H](O[C@H]2[C@H](OCCCCCCCCCCCCN3CCN(Cc4cccc5ccccc45)CC3)[C@@H](O[C@H]3O[C@H](CO)[C@@H](O)[C@H](N)[C@H]3O)[C@H](N)C[C@@H]2N)[C@H](N)C[C@@H]1O	Dose-dependent effect	> 1.5	4 to 256	32	0.19	0.5	0.02	> 32	64	0.5	8 to 256	8 to 64	1	0.09	< 0.2	8 to 256	< 0.5	< 0.1	0.25	16	Activity (Pseudomonas aeruginosa [20]): inactive; MIC (Pseudomonas aeruginosa [21]): > 1020 µg/mL; fold change (FC) (Pseudomonas aeruginosa [22]): 8 to 256; Activity (Pseudomonas aeruginosa [23]): Dose-dependent effect; fold change (FC) [24]: 8 to 64; Activity (Pseudomonas aeruginosa [25]): Dose-dependent effect
Cl.Cl.Cl.Cl.Cl.Cl.NC[C@H]1O[C@H](O[C@H]2[C@H](OCCCCCCCCCCCCN3CC[C@@H](c4ccc(F)cc4)[C@H](COc4ccc5c(c4)OCO5)C3)[C@@H](O[C@H]3O[C@H](CO)[C@@H](O)[C@H](N)[C@H]3O)[C@H](N)C[C@@H]2N)[C@H](N)C[C@@H]1O	Dose-dependent effect	> 1.5	4 to 256	32	0.19	< 1	0.02	> 32	32	1	8 to 256	8 to 64	1	0.13	< 0.2	8 to 256	0.5	< 0.1	0.19	32	Activity (Pseudomonas aeruginosa [20]): inactive; MIC (Pseudomonas aeruginosa [21]): > 512 µg/mL; fold change (FC) (Pseudomonas aeruginosa [22]): 8 to 256; Activity (Pseudomonas aeruginosa [23]): Dose-dependent effect; fold change (FC) [24]: 8 to 64; Activity (Pseudomonas aeruginosa [25]): Dose-dependent effect
NC[C@H]1C[C@H](C(=O)N[C@H](CCc2ccccc2)C(=O)Nc2ccc3ccccc3c2)N(CCCCCCCCCCCCO[C@@H]2[C@@H](O[C@H]3O[C@H](CO)[C@@H](O)[C@H](N)[C@H]3O)[C@H](N)C[C@H](N)[C@H]2O[C@H]2O[C@H](CN)[C@@H](O)C[C@H]2N)C1	Dose-dependent effect	> 1.5	4 to 256	8 (≈ 7.52 µM)	0.09	0.5	0.03	32 (≈ 30.1 µM)	32 (≈ 30.1 µM)	< 0.125	8 to 256	8 to 64	0.5	0.08	< 0.2	8 to 256	< 0.5	< 0.1	0.31	4	Activity (Pseudomonas aeruginosa [20]): inactive; MIC (Pseudomonas aeruginosa [21]): 64 µg/mL (≈ 60.1 µM); fold change (FC) (Pseudomonas aeruginosa [22]): 8 to 256; Activity (Pseudomonas aeruginosa [23]): Dose-dependent effect; fold change (FC) [24]: 8 to 64; Activity (Pseudomonas aeruginosa [25]): Dose-dependent effect
